Here are results for ten compounds from ChEMBL document CHEMBL1157043, “An eco-friendly synthesis and antimicrobial activities of dihydro-2H-benzo- and naphtho-1,3-oxazine derivatives” (Eur J Med Chem, 2010).

Values after ≈ are worked out from the molar mass of the structure shown. Bounds are passed on as bounds.

One series has as its system Cryptococcus neoformans. Put plainly: Antimicrobial activity against Cryptococcus neoformans after 24 hrs. The format is functional. The essentials: (§1)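 Broth microdilution per NCCLS guidelines in MOPS-buffered RPMI 1640. Starting inoculum was 1-5 × 10^3 cfu/mL, and plates were incubated at 35 °C. MIC was read spectrophotometrically at 492 nm after 24–48 h for yeasts and 72–96 h for mycelial fungi.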

The next series concerns Escherichia coli. Put plainly: Antimicrobial activity against Escherichia coli after 24 hrs. Type of series: functional. The essentials: (§2)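 NCCLS microdilution in Mueller Hinton broth. Strains were grown 24 h on nutrient agar at 37 °C, suspended at about 1.0–2.0 × 10^7 cells/mL (McFarland-matched) in saline with 0.05% Tween 20, then diluted 100 µL into 10 mL medium. Compounds were taken from a 1 mg/mL DMSO stock as twofold dilutions, top final 50 µg/mL. Incubation was 35 °C in a moist, dark chamber, and MIC was read spectrophotometrically at 24 h.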

The subject of a further series is Klebsiella pneumoniae. Put plainly: Antimicrobial activity against Klebsiella pneumoniae after 24 hrs. The format is functional. The essentials: as §2
For series [1], the system named is Aspergillus fumigatus. Put plainly: Antimicrobial activity against Aspergillus fumigatus after 72 to 96 hrs.
In series [2] the test system is L929. Put plainly: Cytotoxicity against mouse L929 cells assessed as change in cellular morphology at 12.5 to 25 ug/ml after 24 hrs […]. To be noted: l929, 24 h. Type of series: cell-based. The essentials: (§3)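 L929 fibroblasts (serum-free RPMI, 37 °C, 5% CO2) were exposed to compound for 24 h, then fixed and stained with Giemsa for 30 min at 37 °C. Excess stain was washed off with PBS, plates were air-dried, and cell morphology was examined under a phase contrast microscope against untreated controls.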

For series [3], the system named is Trichophyton mentagrophytes. Put plainly: Antimicrobial activity against Trichophyton mentagrophytes after 72 to 96 hrs.
A further series concerns Candida parapsilosis. Nature of the series: Antimicrobial activity against Candida parapsilosis ATCC 22019 after 24 hrs. Type of series: functional. The conditions noted are these: Lodderomyces parapsilosis, ATCC 22019, 24 h. The essentials: as §1
Series [4] in a line: Cytotoxicity against mouse L929 cells assessed as viability at 12.5 to 25 ug/ml after 24 hrs by MTT assay. To be noted: read-out: Activity. Type of series: cell-based. The gist of the method: (§4)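 L929 mouse fibroblasts were grown in RPMI 1640 with 10% FBS at 37 °C under 5% CO2 and seeded at 1.0 × 10^5 cells/mL. At 80% confluence the medium was switched to serum-free RPMI, and cells were exposed 24 h to 0.09–25 µg/mL in twofold steps. After PBS washes, cells got 0.5 mg/mL MTT for 4 h at 37 °C, then DMSO for 30 min at room temperature. Viability was calculated as (A570−A630) relative to untreated cells.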
For orientation: Tetrazolium dyes change colour on reduction, which living cells bring about.

The next series has as its system Candida albicans. Nature of the series: Antimicrobial activity against Candida albicans after 24 hrs. Type of series: functional. The essentials:
as §1

A further series has as its system Pseudomonas aeruginosa. Put plainly: Antimicrobial activity against Pseudomonas aeruginosa after 24 hrs. Type of series: functional. The gist of the method:
as §2

Series [5] deals with L929. Nature of the series: Cytotoxicity against mouse L929 cells at 6.25 ug/ml after 24 hrs by MTT assay. The conditions noted are these: l929, 24 h. The format is cell-based. The gist of the method:
as §4

For the next series, the system named is Staphylococcus aureus. Nature of the series: Antimicrobial activity against Staphylococcus aureus after 24 hrs. The format is functional. The gist of the method:
as §2

In a further series the test system is Sporothrix schenckii. Nature of the series: Antimicrobial activity against Sporothrix schenckii after 24 hrs. The format is functional. The gist of the method: as §1
In series [6] the test system is L929. Put plainly: Cytotoxicity against mouse L929 cells assessed as change in morphology at 6.25 ug/ml after 24 hrs […]. Type of series: cell-based. The conditions noted are these: l929, 24 h. The essentials: as §3
In series [7] the test system is Trichophyton mentagrophytes. Nature of the series: Antimicrobial activity against Trichophyton mentagrophytes after 24 hrs. The format is functional.
For series [8], the system named is Aspergillus fumigatus. Put plainly: Antimicrobial activity against Aspergillus fumigatus after 24 hrs. Type of series: functional.

`Clc1ccccc1N1COc2c(Cl)ccc(Cl)c2C1`: the MIC (in general, the smallest concentration in the dilution series that meets the test's criterion for growth inhibition) against Cryptococcus neoformans is 50 µg/mL (≈ 159 µM); in the series with Escherichia coli, more than 50 µg/mL; in the series on Klebsiella pneumoniae, 6.25 µg/mL (≈ 19.9 µM); in the series with Aspergillus fumigatus [1] it was 50 µg/mL (≈ 159 µM); in series [3], 12.5 µg/mL (≈ 39.7 µM); against Candida parapsilosis, 50 µg/mL (≈ 159 µM). The MIC was more than 50 µg/mL with Candida albicans, 50 µg/mL (≈ 159 µM) in the series on Pseudomonas aeruginosa, 12.5 µg/mL (≈ 39.7 µM) in the series with Staphylococcus aureus and 12.5 µg/mL (≈ 39.7 µM) with Sporothrix schenckii. Also, the Activity result with L929 [2] was “Toxic”; in the series on L929 [5], “Non-toxic”; in the series on L929 [6], “Non-toxic”. In series [4], the viability at 24 h was more than 90%.
As for `Cc1ccc2c(c1)CN(c1ccc(Cl)cc1)CO2`, the MIC is 25 µg/mL (≈ 96.3 µM) in the series with Cryptococcus neoformans; more than 50 µg/mL against Escherichia coli; 25 µg/mL (≈ 96.3 µM) in the series with Klebsiella pneumoniae; 50 µg/mL (≈ 193 µM) in the series on Candida parapsilosis; 50 µg/mL (≈ 193 µM) against Candida albicans; 50 µg/mL (≈ 193 µM) in the series on Pseudomonas aeruginosa. Also, the MIC is 25 µg/mL (≈ 96.3 µM) in the series on Staphylococcus aureus, 12.5 µg/mL (≈ 48.1 µM) in [7], 25 µg/mL (≈ 96.3 µM) in the series with Aspergillus fumigatus [8] and 12.5 µg/mL (≈ 48.1 µM) with Sporothrix schenckii.
For the compound `Clc1cc(Cl)c2c(c1)CN(CCN1COc3c(Cl)cc(Cl)cc3C1)CO2`, the MIC in the series on Cryptococcus neoformans is 25 µg/mL (≈ 57.6 µM); in the series with Escherichia coli, more than 50 µg/mL; in the series on Klebsiella pneumoniae, 1.56 µg/mL (≈ 3.59 µM); against Aspergillus fumigatus [1], 50 µg/mL (≈ 115 µM); in series [3], 25 µg/mL (≈ 57.6 µM); against Candida parapsilosis it was 50 µg/mL (≈ 115 µM). For the same compound, the MIC in the series on Candida albicans was 50 µg/mL (≈ 115 µM); against Pseudomonas aeruginosa, more than 50 µg/mL; against Staphylococcus aureus, 0.39 µg/mL (≈ 0.898 µM); in the series with Sporothrix schenckii, more than 50 µg/mL. The Activity result is reported as “Toxic” with L929 [2], “Non-toxic” in the series with L929 [5] and “Non-toxic” with L929 [6]. Also, the viability at 24 h in [4] was more than 90%.
Take `Cc1ccc(N2COc3ccc(C)cc3C2)cc1`: the MIC was 50 µg/mL (≈ 209 µM) against Cryptococcus neoformans; 25 µg/mL (≈ 104 µM) in the series with Escherichia coli; 50 µg/mL (≈ 209 µM) in the series with Klebsiella pneumoniae; 50 µg/mL (≈ 209 µM) against Aspergillus fumigatus [1]; 12.5 µg/mL (≈ 52.2 µM) in series [3]; 50 µg/mL (≈ 209 µM) in the series with Candida parapsilosis. Also, the MIC against Candida albicans was 50 µg/mL (≈ 209 µM); in the series with Pseudomonas aeruginosa, more than 50 µg/mL; against Staphylococcus aureus, 25 µg/mL (≈ 104 µM); in the series on Sporothrix schenckii, 12.5 µg/mL (≈ 52.2 µM).
With `Clc1ccc(N2COc3ccc4ccccc4c3C2)cc1`, the MIC was 50 µg/mL (≈ 169 µM) with Cryptococcus neoformans; more than 50 µg/mL in the series with Escherichia coli; 50 µg/mL (≈ 169 µM) against Klebsiella pneumoniae; more than 50 µg/mL against Aspergillus fumigatus [1]; 25 µg/mL (≈ 84.5 µM) in series [3]; more than 50 µg/mL against Candida parapsilosis. The MIC with Candida albicans was more than 50 µg/mL; in the series on Pseudomonas aeruginosa, 50 µg/mL (≈ 169 µM); in the series on Staphylococcus aureus, more than 50 µg/mL; against Sporothrix schenckii, 50 µg/mL (≈ 169 µM).
Regarding `Clc1cc(Cl)c(N2COc3ccc4ccccc4c3C2)c(Cl)c1`, the MIC with Cryptococcus neoformans is more than 50 µg/mL; in the series on Escherichia coli it was more than 50 µg/mL; against Klebsiella pneumoniae, more than 50 µg/mL; in the series on Aspergillus fumigatus [1] it was more than 50 µg/mL; in series [3], 50 µg/mL (≈ 137 µM); against Candida parapsilosis, more than 50 µg/mL. Also, the MIC against Candida albicans, with Pseudomonas aeruginosa, against Staphylococcus aureus and against Sporothrix schenckii was more than 50 µg/mL each time.
In the case of `c1ccc2c(c1)CN(CCN1COc3ccccc3C1)CO2`, the MIC with Cryptococcus neoformans is 50 µg/mL (≈ 169 µM); against Escherichia coli, more than 50 µg/mL; in the series with Klebsiella pneumoniae, more than 50 µg/mL; in the series on Aspergillus fumigatus [1], 50 µg/mL (≈ 169 µM); in series [3], 25 µg/mL (≈ 84.4 µM); in the series with Candida parapsilosis, more than 50 µg/mL. In addition, the MIC in the series with Candida albicans is more than 50 µg/mL; with Pseudomonas aeruginosa, more than 50 µg/mL; in the series on Staphylococcus aureus, more than 50 µg/mL; in the series on Sporothrix schenckii, 25 µg/mL (≈ 84.4 µM).
Turning to `Cc1ccc2c(c1)CN(c1ccc(F)cc1)CO2`, the MIC against Cryptococcus neoformans is 50 µg/mL (≈ 206 µM); against Escherichia coli it was 50 µg/mL (≈ 206 µM); against Klebsiella pneumoniae, 50 µg/mL (≈ 206 µM); with Candida parapsilosis it was more than 50 µg/mL; with Candida albicans it was more than 50 µg/mL; in the series with Pseudomonas aeruginosa it was 50 µg/mL (≈ 206 µM). For the same compound, the MIC in the series on Staphylococcus aureus was 50 µg/mL (≈ 206 µM); in series [7], 25 µg/mL (≈ 103 µM); in the series with Aspergillus fumigatus [8], more than 50 µg/mL; against Sporothrix schenckii it was 25 µg/mL (≈ 103 µM).
As to `Clc1ccc2c(c1)CN(c1ccccc1Cl)CO2`, the MIC is 12.5 µg/mL (≈ 44.6 µM) against Cryptococcus neoformans; more than 50 µg/mL with Escherichia coli; more than 50 µg/mL in the series on Klebsiella pneumoniae; 25 µg/mL (≈ 89.2 µM) with Aspergillus fumigatus [1]; 3.12 µg/mL (≈ 11.1 µM) in [3]; 25 µg/mL (≈ 89.2 µM) in the series on Candida parapsilosis. For the same compound, the MIC in the series with Candida albicans was 12.5 µg/mL (≈ 44.6 µM); in the series on Pseudomonas aeruginosa it was more than 50 µg/mL; against Staphylococcus aureus, 6.25 µg/mL (≈ 22.3 µM); against Sporothrix schenckii it was 6.25 µg/mL (≈ 22.3 µM). The Activity entry was “Toxic” in the series on L929 [2], “Non-toxic” in the series on L929 [5] and “Non-toxic” with L929 [6]. In addition, the viability at 24 h in series [4] is more than 90%.
On to `Clc1ccc2c(c1)CN(CCN1COc3ccc(Cl)cc3C1)CO2`, for which the MIC against Cryptococcus neoformans is 12.5 µg/mL (≈ 34.2 µM); in the series on Escherichia coli, more than 50 µg/mL; in the series with Klebsiella pneumoniae it was more than 50 µg/mL; against Aspergillus fumigatus [1], 50 µg/mL (≈ 137 µM); in [3] it was 3.12 µg/mL (≈ 8.54 µM); against Candida parapsilosis, 25 µg/mL (≈ 68.4 µM). Further, the MIC in the series on Candida albicans was 12.5 µg/mL (≈ 34.2 µM); in the series on Pseudomonas aeruginosa it was more than 50 µg/mL; against Staphylococcus aureus it was 12.5 µg/mL (≈ 34.2 µM); against Sporothrix schenckii, 6.25 µg/mL (≈ 17.1 µM). Moreover, the Activity result with L929 [2] is “Toxic”; in the series on L929 [5] it was “Non-toxic”; in the series with L929 [6], “Non-toxic”. Moreover, the viability at 24 h in series [4] is more than 90%.
